{"source": "ChEMBL document CHEMBL1158347", "about": "“Substituted quinazolines, part 3. Synthesis, in vitro antitumor activity and molecular modeling study of certain 2-thieno-4(3H)-quinazolinone analogs” (2009)", "type_in_all_cases": "functional", "key": {"[1]": {"assay": "Growth inhibition of human breast cancer cells after 48 hrs", "conditions": "Cancer cell lines", "procedure,_shortened": "(§1)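 NCI in vitro disease-oriented human tumor cell line screen. Compounds passing a one-dose primary assay (MCF-7, NCI-H460, SF-268; pass = growth of any line reduced to 32% or less) were tested on the 60-line panel over a 5-log dose range. Compounds were dissolved in DMSO, with under 1% DMSO in final dilutions, and tested in duplicate at 6×10^4 cells/ml. Cells were incubated at 37 °C in 5% CO2 for 48 h, then diluted 10-fold in saline and counted with a Coulter counter, with counts corrected for dilution. Controls held PBS/DMSO at identical dilutions. GI50 was reported per line and as subpanel/full-panel mean-graph midpoint.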"}, "HL-60(TB)": {"test_system": "HL-60(TB)", "assay": "Growth inhibition of human HL-60(TB) cells after 48 hrs", "conditions": "HL-60, 48 h; for CC50: read-out: LC50 (the source's name)", "procedure,_shortened": "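NCI 60-cell-line screen over a 5-log dose range. Compounds were dissolved in DMSO, final DMSO under 1%. Duplicate wells were seeded at 6×10^4 cells/ml, with PBS/DMSO vehicle controls at identical dilutions. Cells were incubated 48 h at 37 °C in humidified 5% CO2, diluted 10-fold in saline, and counted by Coulter counter with dilution correction. GI50 read-out.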"}, "[2]": {"assay": "Growth inhibition of human Colon cancer cells after 48 hrs", "conditions": "Cancer cell lines", "procedure,_shortened": "as §1"}, "RPMI-8226": {"test_system": "RPMI-8226", "assay": "Growth inhibition of human RPMI8226 cells after 48 hrs", "conditions": "RPMI-8226, 48 h; for CC50: read-out: LC50 (the source's name)", "procedure,_shortened": "as §1"}, "[3]": {"assay": "Growth inhibition of human prostate cancer cells after 48 hrs", "conditions": "Cancer cell lines", "procedure,_shortened": "as §1"}, "SF-539": {"test_system": "SF-539", "assay": "Growth inhibition of human SF539 cells after 48 hrs", "conditions": "SF-539, 48 h; for CC50: read-out: LC50 (the source's name)", "procedure,_shortened": "as §1"}, "[4]": {"assay": "Growth inhibition of human ovarian cancer cells after 48 hrs", "conditions": "Cancer cell lines", "procedure,_shortened": "as §1"}, "[5]": {"assay": "Growth inhibition of human leukemia cells after 48 hrs", "conditions": "Leukemia cell", "procedure,_shortened": "as §1"}, "NSCLC": {"test_system": "NSCLC", "assay": "Growth inhibition of human NSCLC cells after 48 hrs", "procedure,_shortened": "as §1"}, "CCRF-CEM": {"test_system": "CCRF-CEM", "assay": "Growth inhibition of human CCRF-CEM cells after 48 hrs", "conditions": "for CC50: read-out: LC50 (the source's name)", "procedure,_shortened": "as §1"}, "[6]": {"assay": "Growth inhibition of human renal cancer cells after 48 hrs", "conditions": "Cancer cell lines", "procedure,_shortened": "as §1"}, "K562": {"test_system": "K562", "assay": "Growth inhibition of human K562 cells after 48 hrs", "conditions": "K562, 48 h", "procedure,_shortened": "as §1"}, "[7]": {"assay": "Growth inhibition of human CNS cancer cells after 48 hrs", "conditions": "Cancer cell lines", "procedure,_shortened": "as §1"}, "MCF7": {"test_system": "MCF7", "assay": "Growth inhibition of human MCF7 cells after 48 hrs", "conditions": "MCF7, 48 h; for CC50: read-out: LC50 (the source's name)", "procedure,_shortened": "as §1"}, "UACC-257": {"test_system": "UACC-257", "assay": "Growth inhibition of human UACC257 cells after 48 hrs", "conditions": "UACC-257, 48 h", "procedure,_shortened": "as §1"}, "SK-MEL-2": {"test_system": "SK-MEL-2", "assay": "Growth inhibition of human SK-MEL-2 cells after 48 hrs", "conditions": "SK-MEL-2, 48 h", "procedure,_shortened": "as §1"}, "[8]": {"assay": "Growth inhibition of human melanoma cells after 48 hrs", "conditions": "Melanoma cell", "procedure,_shortened": "as §1"}, "T47D": {"test_system": "T47D", "assay": "Growth inhibition of human T47D cells after 48 hrs", "procedure,_shortened": "as §1"}, "[9]": {"conditions": "read-out: LC50 (the source's name)"}}, "data": [{"smiles": "O=c1c2cc(I)ccc2nc(-c2cccs2)n1Nc1ccccc1", "values": [{"measurement": "GI50", "setting": "[1]", "value": 5.9, "unit": "µM"}, {"measurement": "TGI", "setting": "[1]", "value": "> 100", "unit": "µM"}, {"measurement": "GI50", "setting": "HL-60(TB)", "value": 0.4, "unit": "µM"}, {"measurement": "TGI", "setting": "HL-60(TB)", "value": "> 100", "unit": "µM"}, {"measurement": "CC50", "setting": "HL-60(TB)", "value": "> 100", "unit": "µM"}, {"measurement": "GI50", "setting": "[2]", "value": 6.5, "unit": "µM"}, {"measurement": "TGI", "setting": "[2]", "value": 79.2, "unit": "µM"}, {"measurement": "GI50", "setting": "RPMI-8226", "value": 5, "unit": "µM"}, {"measurement": "TGI", "setting": "RPMI-8226", "value": "> 100", "unit": "µM"}, {"measurement": "CC50", "setting": "RPMI-8226", "value": "> 100", "unit": "µM"}, {"measurement": "GI50", "setting": "[3]", "value": 1.61, "unit": "µM"}, {"measurement": "TGI", "setting": "[3]", "value": "> 100", "unit": "µM"}, {"measurement": "GI50", "setting": "SF-539", "value": 34, "unit": "µM"}, {"measurement": "TGI", "setting": "SF-539", "value": "> 100", "unit": "µM"}, {"measurement": "CC50", "setting": "SF-539", "value": "> 100", "unit": "µM"}, {"measurement": "GI50", "setting": "[4]", "value": 8.6, "unit": "µM"}, {"measurement": "TGI", "setting": "[4]", "value": 80.1, "unit": "µM"}, {"measurement": "GI50", "setting": "[5]", "value": 12.7, "unit": "µM"}, {"measurement": "TGI", "setting": "[5]", "value": 87.1, "unit": "µM"}, {"measurement": "GI50", "setting": "NSCLC", "value": 8.6, "unit": "µM"}, {"measurement": "TGI", "setting": "NSCLC", "value": 88, "unit": "µM"}, {"measurement": "GI50", "setting": "CCRF-CEM", "value": 51, "unit": "µM"}, {"measurement": "TGI", "setting": "CCRF-CEM", "value": "> 100", "unit": "µM"}, {"measurement": "CC50", "setting": "CCRF-CEM", "value": "> 100", "unit": "µM"}, {"measurement": "GI50", "setting": "[6]", "value": 19.7, "unit": "µM"}, {"measurement": "TGI", "setting": "[6]", "value": 93.1, "unit": "µM"}, {"measurement": "GI50", "setting": "K562", "value": 0.3, "unit": "µM"}, {"measurement": "TGI", "setting": "K562", "value": 23, "unit": "µM"}, {"measurement": "GI50", "setting": "[7]", "value": 16.3, "unit": "µM"}, {"measurement": "TGI", "setting": "[7]", "value": 81.9, "unit": "µM"}, {"measurement": "GI50", "setting": "MCF7", "value": 2, "unit": "µM"}, {"measurement": "TGI", "setting": "MCF7", "value": "> 100", "unit": "µM"}, {"measurement": "CC50", "setting": "MCF7", "value": "> 100", "unit": "µM"}, {"measurement": "GI50", "setting": "UACC-257", "value": 32, "unit": "µM"}, {"measurement": "TGI", "setting": "UACC-257", "value": "> 100", "unit": "µM"}, {"measurement": "GI50", "setting": "SK-MEL-2", "value": 0.3, "unit": "µM"}, {"measurement": "TGI", "setting": "SK-MEL-2", "value": 2, "unit": "µM"}, {"measurement": "GI50", "setting": "[8]", "value": 8.5, "unit": "µM"}, {"measurement": "TGI", "setting": "[8]", "value": 85.9, "unit": "µM"}]}, {"smiles": "O=S(=O)(Nc1nccs1)c1ccc(Nc2nc(-c3cccs3)nc3ccc(I)cc23)cc1", "values": [{"measurement": "GI50", "setting": "T47D", "value": 15, "unit": "µM"}, {"measurement": "LC50", "setting": "T47D", "value": "> 100", "unit": "µM"}, {"measurement": "TGI", "setting": "T47D", "value": 51, "unit": "µM"}, {"measurement": "GI50", "setting": "[1]", "value": 25.9, "unit": "µM"}, {"measurement": "TGI", "setting": "[1]", "value": 74.9, "unit": "µM"}, {"measurement": "GI50", "setting": "HL-60(TB)", "value": 32, "unit": "µM"}, {"measurement": "TGI", "setting": "HL-60(TB)", "value": 80, "unit": "µM"}, {"measurement": "CC50", "setting": "HL-60(TB)", "value": "> 100", "unit": "µM"}, {"measurement": "GI50", "setting": "[2]", "value": 24.3, "unit": "µM"}, {"measurement": "LC50", "setting": "[2]", "value": 87.3, "unit": "µM"}, {"measurement": "TGI", "setting": "[2]", "value": 61.1, "unit": "µM"}, {"measurement": "GI50", "setting": "RPMI-8226", "value": 1, "unit": "µM"}, {"measurement": "TGI", "setting": "RPMI-8226", "value": 3, "unit": "µM"}, {"measurement": "CC50", "setting": "RPMI-8226", "value": 8, "unit": "µM"}, {"measurement": "GI50", "setting": "[3]", "value": 13.9, "unit": "µM"}, {"measurement": "TGI", "setting": "[3]", "value": 35.9, "unit": "µM"}, {"measurement": "CC50", "setting": "[3]; [9]", "value": 73, "unit": "µM"}, {"measurement": "GI50", "setting": "SF-539", "value": 32, "unit": "µM"}, {"measurement": "TGI", "setting": "SF-539", "value": 60, "unit": "µM"}, {"measurement": "CC50", "setting": "SF-539", "value": "> 100", "unit": "µM"}, {"measurement": "GI50", "setting": "[4]", "value": 25.8, "unit": "µM"}, {"measurement": "TGI", "setting": "[4]", "value": 68.9, "unit": "µM"}, {"measurement": "GI50", "setting": "[5]", "value": 21.7, "unit": "µM"}, {"measurement": "TGI", "setting": "[5]", "value": 59.2, "unit": "µM"}, {"measurement": "CC50", "setting": "[5]; [9]", "value": 69.4, "unit": "µM"}, {"measurement": "GI50", "setting": "NSCLC", "value": 23.3, "unit": "µM"}, {"measurement": "LC50 (concentration killing 50% of cells)", "setting": "NSCLC", "value": 92.4, "unit": "µM"}, {"measurement": "TGI", "setting": "NSCLC", "value": 65.2, "unit": "µM"}, {"measurement": "GI50", "setting": "CCRF-CEM", "value": 2, "unit": "µM"}, {"measurement": "TGI", "setting": "CCRF-CEM", "value": 4, "unit": "µM"}, {"measurement": "CC50", "setting": "CCRF-CEM", "value": 9, "unit": "µM"}, {"measurement": "GI50", "setting": "[6]", "value": 28.3, "unit": "µM"}, {"measurement": "TGI", "setting": "[6]", "value": 79.6, "unit": "µM"}, {"measurement": "GI50", "setting": "K562", "value": 38, "unit": "µM"}, {"measurement": "LC50 (concentration killing 50% of cells)", "setting": "K562", "value": "> 100", "unit": "µM"}, {"measurement": "TGI", "setting": "K562", "value": "> 100", "unit": "µM"}, {"measurement": "GI50", "setting": "[7]", "value": 27.7, "unit": "µM"}, {"measurement": "TGI", "setting": "[7]", "value": 68.3, "unit": "µM"}, {"measurement": "GI50", "setting": "MCF7", "value": 26, "unit": "µM"}, {"measurement": "TGI", "setting": "MCF7", "value": "> 100", "unit": "µM"}, {"measurement": "CC50", "setting": "MCF7", "value": "> 100", "unit": "µM"}, {"measurement": "GI50", "setting": "UACC-257", "value": 0.04, "unit": "µM"}, {"measurement": "LC50", "setting": "UACC-257", "value": 95, "unit": "µM"}, {"measurement": "TGI", "setting": "UACC-257", "value": 28, "unit": "µM"}, {"measurement": "GI50", "setting": "SK-MEL-2", "value": 22, "unit": "µM"}, {"measurement": "LC50", "setting": "SK-MEL-2", "value": "> 100", "unit": "µM"}, {"measurement": "TGI", "setting": "SK-MEL-2", "value": 47, "unit": "µM"}, {"measurement": "GI50", "setting": "[8]", "value": 18.9, "unit": "µM"}, {"measurement": "LC50 (lethal concentration 50%)", "setting": "[8]", "value": 92.1, "unit": "µM"}, {"measurement": "TGI", "setting": "[8]", "value": 45.5, "unit": "µM"}]}]}
